# Measurements from different studies.
# Each line is one published result; the experiments were not run side by side.
# Target: Serine/threonine-protein kinase D3 (PRKD3, Homo sapiens, UniProt O94806)
# Sequence (O94806 1-890, as in one of the studies): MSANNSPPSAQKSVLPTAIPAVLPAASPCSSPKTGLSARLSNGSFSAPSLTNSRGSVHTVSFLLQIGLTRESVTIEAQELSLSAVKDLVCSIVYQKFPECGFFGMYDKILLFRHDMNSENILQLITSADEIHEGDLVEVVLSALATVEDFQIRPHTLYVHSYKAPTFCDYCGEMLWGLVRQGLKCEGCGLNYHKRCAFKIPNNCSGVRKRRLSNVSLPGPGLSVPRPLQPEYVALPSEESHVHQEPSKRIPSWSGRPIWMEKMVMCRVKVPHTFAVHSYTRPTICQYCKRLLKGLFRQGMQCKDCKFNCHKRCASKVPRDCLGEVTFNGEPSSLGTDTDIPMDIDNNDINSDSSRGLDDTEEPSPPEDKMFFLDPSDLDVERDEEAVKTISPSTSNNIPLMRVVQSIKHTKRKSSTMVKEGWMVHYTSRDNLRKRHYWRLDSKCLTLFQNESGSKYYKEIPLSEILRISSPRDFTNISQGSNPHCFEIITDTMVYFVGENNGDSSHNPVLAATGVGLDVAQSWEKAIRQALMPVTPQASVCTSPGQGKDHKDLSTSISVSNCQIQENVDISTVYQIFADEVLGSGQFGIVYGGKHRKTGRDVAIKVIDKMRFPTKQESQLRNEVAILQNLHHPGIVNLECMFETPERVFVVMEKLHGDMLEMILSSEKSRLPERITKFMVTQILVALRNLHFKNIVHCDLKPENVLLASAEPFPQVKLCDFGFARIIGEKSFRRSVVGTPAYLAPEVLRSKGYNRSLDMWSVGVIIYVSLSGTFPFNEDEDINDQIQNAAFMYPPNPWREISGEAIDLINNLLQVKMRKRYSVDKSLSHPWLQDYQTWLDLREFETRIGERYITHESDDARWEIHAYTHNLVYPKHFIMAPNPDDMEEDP
SMILES,assay,setting,endpoint,value
COc1cc(Nc2ncc(F)c(Nc3ccc4c(n3)NC(=O)C(C)(C)O4)n2)cc(OC)c1OC,binding,10 µM,inhibition,0%
N#CC1(c2ccccn2)CCN(Cc2cc(C(=O)O)c(=O)n3ccccc23)CC1,"cell-free assay, competition with immobilised ligand",1 µM,remaining binding,98%
Cn1cc(-c2cc(F)cc(N3CCn4c(cc5c4CCCC5)C3=O)c2CO)cc(Nc2ccc(N3CCN(C4COC4)CC3)cn2)c1=O,"enzyme activity, inhibitor",0.1 µM,inhibition,11%
Cc1nn(C)cc1-c1nc2c(N3CCN(Cc4ccc(Cl)cc4)CC3)c(Cl)cnc2[nH]1,"binding, competition with immobilised ligand",1 µM,remaining binding,100%
Cn1cncc1[C@](O)(COc1ccc(C#N)cc1-c1ccc(OC(F)(F)F)cc1)c1ccc(C#N)cc1,"cell-free assay, competition with immobilised ligand",1 µM,remaining binding,100%
O=c1[nH]c2ccccc2n1C1CCN(Cc2ccc(-c3[nH]c4cc5ncnc5cc4nc3-c3ccccc3)cc2)CC1,cell-free assay,0.5 µM,remaining signal,99.5%
COc1ncccc1-c1cnn2ccc(N3CCN(C(=O)OC(C)C)CC3)nc12,"binding, competition with immobilised ligand",1 µM,remaining binding,100%
CC(C)(C)c1cc(C=C(C#N)C#N)cc(Br)c1O,"enzyme activity, inhibitor",0.5 µM,remaining activity,92.7%
Nc1ncc(-c2nc(N3CCOCC3)nc(N3CCOCC3)n2)c(C(F)F)n1,"binding, competition with immobilised ligand",10 µM,remaining binding,67%
